Laboratory results as given in paper PMC4938767 (Structure (London, England : 1993), 2016).

What was measured:
[1] = system: hNaa60 1–184; experiment: Size-exclusion chromatography, dimer to monomer transition; design: species or system human; details: with Ac-CoA
[2] = system: N-terminal acetyltransferase Naa50; details: ref Evjenth et al., 2012; cited from earlier work
[3] = system: other acetyltransferases; details: ref De Angelis et al., 1998; Thompson et al., 2001; cited from earlier work
[4] = DSF / purification stability of hNaa60 point mutants; details: for initial fluorescence (in words): vs hNaa60 WT; for stability on purification (in words): data not shown
[5] = system: substrate polypeptide MKAV24; format: biochemical; details: for Wild-type efficiency (%): catalytic efficiency relative to hNaa60 WT; for Kcat/Km: hNaa60 variant, substrate peptide MKAV24, 50 mM HEPES pH 7.5, 100 mM NaCl, 2 mM EDTA, DTNB, 412 nm; for catalytic efficiency (in words): β3–β4 loop contact mutants; for reduction in catalytic efficiency: substrate MKAV24, compared to hNaa60 WT; for change in Km (in words): substrate MKAV24, vs hNaa60 WT
In short: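 Purified hNaa60 variants (His-SUMO tag cleaved, nickel-purified) with peptide and Ac-CoA in assay buffer, quenched with 3.2 M guanidinium-HCl/100 mM sodium phosphate pH 6.8. CoA detected with DTNB (2 mM final) at 412 nm, negative-control background subtracted. Thiophenolate quantified with ε = 13.7 × 103 M−1 cm−1. Rates taken in the linear phase and fitted for kinetic constants.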

With CC(=O)SCCNC(=O)CCNC(=O)[C@H](O)C(C)(C)COP(=O)(O)OP(=O)(O)OC[C@H]1O[C@@H](n2cnc3c(N)ncnc32)[C@H](O)[C@@H]1OP(=O)(O)O [Ac-CoA, acetyl CoA] the “elution of hNaa60 1–184 (oligomeric state, in words)” value [1] was “elutes at a column volume corresponding to twice the theoretical size of the enzyme”.
For CCNC(=O)CCNC(=O)[C@H](O)C(C)(C)COP(=O)(O)OP(=O)(O)OC[C@H]1O[C@@H](n2cnc3c(N)ncnc32)[C@H](O)[C@@H]1OP(=O)(O)O [desulfoCoA], the “inhibitor type (Naa50)” value [2] is listed as “competitive inhibitor” and the “inhibitor type (other acetyltransferases)” value [3] is listed as “competitive inhibitor”.
For “D81A: hNaa60 point mutant, β3–β4 loop contact”, the “destabilization compared to hNaa60 WT (in words)” value ([4]; DSF) was “clearly destabilized compared to hNaa60 WT”, the “initial fluorescence (in words)” value ([4]; DSF) was “higher initial fluorescence” and the “Wild-type efficiency (%)” value ([5]; substrate MKAV24) was 136.9%. The Kcat/Km [5] was 518 M⁻¹ s⁻¹ and the “catalytic efficiency (in words)” value ([5]; substrate MKAV24) was “modest overall effect on catalytic efficiency”.
For “H138A: hNaa60 point mutant, catalytic residue”, the “stability on purification (in words)” value [4] was “unstable and could not be purified”.
With “H138F: hNaa60 point mutant, catalytic residue” the “stability on purification (in words)” value [4] was “unstable and could not be purified”.
With “I36A: hNaa60 point mutant, M1p hydrophobic pocket” the “destabilization compared to hNaa60 WT (in words)” value ([4]; DSF) was “did not show any signs of destabilization”, the Kcat/Km [5] was 60 M⁻¹ s⁻¹ and the “reduction in catalytic efficiency” value [5] was ~6 fold. The “change in Km (in words)” value [5] was “small increase in Km”.
In the case of “I84A: hNaa60 point mutant, β3–β4 loop contact”, the “destabilization compared to hNaa60 WT (in words)” value ([4]; DSF) is reported as “clearly destabilized compared to hNaa60 WT”, the “initial fluorescence (in words)” value ([4]; DSF) is reported as “higher initial fluorescence” and the “Wild-type efficiency (%)” value ([5]; substrate MKAV24) is reported as 200.4%. For the same compound, the Kcat/Km [5] was 758 M⁻¹ s⁻¹ and the “catalytic efficiency (in words)” value ([5]; substrate MKAV24) was “modest overall effect on catalytic efficiency”.
With “I167A: hNaa60 point mutant, M1p hydrophobic pocket” the “Wild-type efficiency (%)” value ([5]; substrate MKAV24) was 33.3%, the Kcat/Km [5] was 123 M⁻¹ s⁻¹ and the “reduction in catalytic efficiency” value [5] was ~3 fold. For the same compound, the “change in Km (in words)” value [5] was “small increase in Km”.
For “L140A: hNaa60 point mutant, M1p hydrophobic pocket”, the “Wild-type efficiency (%)” value ([5]; substrate MKAV24) was 56.0%, the Kcat/Km [5] was 210 M⁻¹ s⁻¹ and the “catalytic efficiency (kcat/Km) as fold of hNaa60 WT” value ([5]; substrate MKAV24) was “approximately 0.5 fold”.
For P35A/I36A/I167A: hNaa60 triple mutant, the “Wild-type efficiency (%)” value ([5]; substrate MKAV24) was <10% and the “catalytic activity (in words)” value ([5]; substrate MKAV24) was “not able to detect any catalytic activity”.
With “P35A: hNaa60 point mutant, M1p hydrophobic pocket” the Kcat/Km [5] was 60 M⁻¹ s⁻¹, the “reduction in catalytic efficiency” value [5] was ~6 fold and the “change in Km (in words)” value [5] was “small increase in Km”.
With WT: wild-type hNaa60 enzyme the “melting point (apo)” value ([4]; DSF, apo hNaa60) was 47.9 °C and the “Wild-type efficiency (%)” value ([5]; substrate MKAV24) was 100%.
With “Y38A: hNaa60 point mutant, peptide anchoring residue” the “Wild-type efficiency (%)” value ([5]; substrate MKAV24) was <10% and the “catalytic activity (in words)” value ([5]; substrate MKAV24) was “complete loss of catalytic activity”.
For “Y97F: hNaa60 point mutant, catalytic residue”, the “Wild-type efficiency (%)” value ([5]; substrate MKAV24) was <10% and the “catalytic activity (in words)” value ([5]; substrate MKAV24) was “complete loss of catalytic activity”.
For “Y164A: hNaa60 point mutant, β3–β4 loop contact”, the “Wild-type efficiency (%)” value ([5]; substrate MKAV24) was 141.7% and the Kcat/Km [5] was 535 M⁻¹ s⁻¹.
In the case of “Y164F: hNaa60 point mutant, β3–β4 loop contact”, the “destabilization compared to hNaa60 WT (in words)” value ([4]; DSF) is reported as “clearly destabilized compared to hNaa60 WT”, the “Wild-type efficiency (%)” value ([5]; substrate MKAV24) is reported as 154.9% and the Kcat/Km [5] is reported as 585 M⁻¹ s⁻¹.
With “Y165F: hNaa60 point mutant, peptide anchoring residue” the “Wild-type efficiency (%)” value ([5]; substrate MKAV24) was 24.4%, the Kcat/Km [5] was 90 M⁻¹ s⁻¹ and the “reduction in catalytic efficiency” value [5] was “approximately 4 fold”.
